Converted amounts (≈) assume the structure as drawn.
How the values were obtained:
L1210 [1] = test: Dose inhibiting L1210/0 murine leukemia cell proliferation by 50% in presence of 5 ug/mL of dThd.; type: functional; conditions: Mus musculus, read-out: ID50 (the source's name)
L1210 [2] = test: Dose inhibiting L1210/0 murine leukemia cell proliferation by 50% in presence of 125 ug/mL of dUrd.; type: functional; conditions: Mus musculus, read-out: ID50 (the source's name)
[3] = Ratio of ID50 upon addition of dThd to the ID50 upon addition of dUrd against the L1210/0 cell proliferation.; type: functional
[4] = Ki/Km values of L1210/0 dTMP synthase for the compound was determined.
L1210 [5] = test: Dose inhibiting L1210/Br-dUrd murine leukemia cell proliferation by 50%; type: functional; conditions: Mus musculus, read-out: ID50 (the source's name)
How it was run: (§1)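 L1210 cells (5×10^4 per well) grown in Eagle's MEM with 10% inactivated fetal calf serum, 2 mM L-glutamine, 0.075% NaHCO3, then exposed to varying test compound concentrations for 48 h at 37 °C in humidified CO2 atmosphere; growth linear over this period. Cells counted by Coulter counter; ID50 = concentration reducing living cell number by 50%.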

L1210 [6] = test: Dose inhibiting L1210/0 murine leukemia cell proliferation by 50% in presence of 500 ug/mL of dCyd.; type: functional; conditions: Mus musculus, read-out: ID50 (the source's name)
L1210 [7] = test: Dose inhibiting L1210/0 murine leukemia cell proliferation by 50%; type: functional; conditions: Mus musculus, read-out: ID50 (the source's name); how it was run: as §1
[8] = Ratio of ID50 for L1210/0 cell growth and ID50 for L1210/BdUrd cell growth.; type: functional

| IC50 (L1210 [1]) [µg/mL] | IC50 (L1210 [2]) [µg/mL] | Ratio [4] | IC50 (L1210 [5]) [µg/mL] | IC50 (L1210 [6]) [µg/mL] | IC50 (L1210 [7]) [µg/mL] | SMILES | Ratio [3] | Ratio [8] |
| --- | --- | --- | --- | --- | --- | --- | --- | --- |
| > 100 | 13.2 | > 110 | 197 (≈ 538 µM) | 1.38 | 0.275 (≈ 0.751 µM) | O=c1[nH]c(=O)n([C@H]2C[C@H](O)[C@@H](COP3(=O)OCCCO3)O2)cc1F | >7.58 | 716 |
| > 100 | 0.044 | 0.0099 | 2.43 (≈ 7.45 µM) |  | 0.002 (≈ 0.00613 µM) | O=c1[nH]c(=O)n([C@H]2C[C@H](O)[C@@H](COP(=O)(O)O)O2)cc1F [5-FLUORODEOXYURIDYLATE] | >2273 | 1215 |
| > 1000 | 3.87 | > 60 | 165 (≈ 432 µM) | 2.04 | 0.32 (≈ 0.837 µM) | O=c1[nH]c(=O)n([C@H]2C[C@H](O)[C@@H](COP3(=O)OCC(O)CO3)O2)cc1F (stereo partly drawn) | >258 | 516 |

| SMILES | IC50 (L1210 [1]) [µg/mL] | IC50 (L1210 [2]) [µg/mL] | Ratio [4] | IC50 (L1210 [5]) [µg/mL] | IC50 (L1210 [6]) [µg/mL] | IC50 (L1210 [7]) [µg/mL] | Ratio [3] | Ratio [8] |
| --- | --- | --- | --- | --- | --- | --- | --- | --- |
| O=c1[nH]c(=O)n([C@H]2C[C@H](O)[C@@H](COP3(=O)OCC(F)(F)CO3)O2)cc1F | 270 | 0.048 | > 110 | 2.42 (≈ 6.02 µM) | 0.036 | 0.003 (≈ 0.00746 µM) | 5637 | 807 |
| O=c1[nH]c(=O)n([C@H]2C[C@H](O)[C@@H](CO)O2)cc1F [FLOXURIDINE] | 34 | 0.02 | 66.5 | 1.75 (≈ 7.11 µM) |  | 0.001 (≈ 0.00406 µM) | 1700 | 1750 |

— ChEMBL document CHEMBL1122760, “Synthesis and biological properties of some cyclic phosphotriesters derived from 2'-deoxy-5-fluorouridine” (1984)
